# Experimental data published in ChEMBL document CHEMBL1806372, “Cytotoxic ring A-modified steroid analogues derived from Grundmann's ketone” (Eur J Med Chem, 2011).
# Experiments:
# Assay type in all cases: functional
# COLO 205 [1] = experiment: Cytotoxicity against human COLO205 cells after 48 hrs by sulforhodamine B assay; settings: COLO 205, 48 h, read-out: LC50 (the source's name)
# Outline: (§1)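 NCI 60 human tumour cell line panel run to the NCI protocol. GI50, TGI and LC50 come from log concentration vs % growth inhibition curves for each cell line. Lines insensitive at the top concentration are reported with ">".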
# HCC 2998 = experiment: Cytotoxicity against human HCC2998 cells after 48 hrs by sulforhodamine B assay; settings: HCC 2998, 48 h, read-out: LC50 (the source's name); outline: as §1
# HCT-116 = experiment: Cytotoxicity against human HCT116 cells after 48 hrs by sulforhodamine B assay; settings: HCT-116, 48 h, read-out: LC50 (the source's name); outline: as §1
# HCT-15 [2] = experiment: Cytotoxicity against human HCT15 cells after 48 hrs by sulforhodamine B assay; settings: HCT-15, 48 h, read-out: LC50 (the source's name); outline: as §1
# HT-29 = experiment: Cytotoxicity against human HT-29 cells after 48 hrs by sulforhodamine B assay; settings: HT-29, 48 h, read-out: LC50 (the source's name); outline: as §1
# SF-295 = experiment: Cytotoxicity against human SF295 cells after 48 hrs by sulforhodamine B assay; settings: SF-295, 48 h, read-out: LC50 (the source's name); outline: as §1
# SF-539 = experiment: Cytotoxicity against human SF539 cells after 48 hrs by sulforhodamine B assay; settings: SF-539, 48 h, read-out: LC50 (the source's name); outline: as §1
# MDA-MB-435 [3] = experiment: Cytotoxicity against human MDA-MB-435 cells after 48 hrs by sulforhodamine B assay; settings: MDA-MB-435, 48 h, read-out: LC50 (the source's name); outline: as §1
# SK-MEL-28 = experiment: Cytotoxicity against human SK-MEL-28 cells after 48 hrs by sulforhodamine B assay; settings: SK-MEL-28, 48 h, read-out: LC50 (the source's name); outline: as §1
# OVCAR-4 = experiment: Cytotoxicity against human OVCAR4 cells after 48 hrs by sulforhodamine B assay; settings: OVCAR-4, 48 h, read-out: LC50 (the source's name); outline: as §1
# NCI/ADR-RES = experiment: Cytotoxicity against human NCI/ADR-RES cells after 48 hrs by sulforhodamine B assay; settings: read-out: LC50 (the source's name); outline: as §1
# SK-OV-3 = experiment: Cytotoxicity against human SKOV3 cells after 48 hrs by sulforhodamine B assay; settings: SK-OV-3, 48 h, read-out: LC50 (the source's name); outline: as §1
# SN12C = experiment: Cytotoxicity against human SN12C cells after 48 hrs by sulforhodamine B assay; settings: read-out: LC50 (the source's name); outline: as §1
# PC-3 = experiment: Cytotoxicity against human PC3 cells after 48 hrs by sulforhodamine B assay; settings: PC-3, 48 h, read-out: LC50 (the source's name); outline: as §1
# MDA-MB-231 = experiment: Cytotoxicity against human MDA-MB-231 cells after 48 hrs by sulforhodamine B assay; settings: MDA-MB-231, 48 h, read-out: LC50 (the source's name); outline: as §1
# OVCAR-8 = experiment: Growth inhibition of human OVCAR8 cells after 48 hrs by sulforhodamine B assay; settings: OVCAR-8, 48 h
# Outline: (§2)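 GI50, TGI and LC50 were derived from log concentration versus % growth inhibition curves for each cell line. GI50 is the concentration giving a 50% decrease in net cell growth. Insensitive lines are reported as greater than the highest concentration.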
# 786-0 = experiment: Growth inhibition of human 786-0 cells after 48 hrs by sulforhodamine B assay; settings: 786-0, 48 h
# Outline: (§3)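 From log concentration versus % growth curves, GI50 (50% decrease in net growth), TGI (total growth inhibition) and LC50 (net 50% loss of initial cells) are derived for each line.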
# TK-10 = experiment: Growth inhibition of human TK10 cells after 48 hrs by sulforhodamine B assay; settings: TK-10, 48 h
# Outline: (§4)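 NCI 60-cell panel five-dose assay. GI50, TGI and LC50 are derived from log concentration versus % growth inhibition curves. Cell lines insensitive at the top concentration are given a ">" prefix.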
# DU-145 = experiment: Growth inhibition of human DU145 cells after 48 hrs by sulforhodamine B assay; settings: DU-145, 48 h; outline: as §3
# [4] = Growth inhibition of human Hs 578T cells after 48 hrs by sulforhodamine B assay; outline: as §3
# T47D = experiment: Growth inhibition of human T47D cells after 48 hrs by sulforhodamine B assay; outline: as §4
# MDA-MB-468 = experiment: Growth inhibition of human MDA-MB-468 cells after 48 hrs by sulforhodamine B assay; settings: MDA-MB-468, 48 h; outline: as §2
# MOLT-4 = experiment: Cytotoxicity against human MOLT4 cells after 48 hrs by sulforhodamine B assay; settings: MOLT-4, 48 h, read-out: LC50 (the source's name); outline: as §1
# RPMI-8226 = experiment: Cytotoxicity against human RPMI8226 cells after 48 hrs by sulforhodamine B assay; settings: RPMI-8226, 48 h, read-out: LC50 (the source's name); outline: as §1
# NCI-H226 [5] = experiment: Cytotoxicity against human NCI-H226 cells after 48 hrs by sulforhodamine B assay; settings: NCI-H226, 48 h, read-out: LC50 (the source's name); outline: as §1
# NCI-H23 = experiment: Cytotoxicity against human NCI-H23 cells after 48 hrs by sulforhodamine B assay; settings: NCI-H23, 48 h, read-out: LC50 (the source's name); outline: as §1
# NCI-H322M [6] = experiment: Cytotoxicity against human NCI-H322M cells after 48 hrs by sulforhodamine B assay; settings: read-out: LC50 (the source's name); outline: as §1
# CCRF-CEM = experiment: Growth inhibition of human CCRF-CEM cells after 48 hrs by sulforhodamine B assay; outline: as §3
# SR = experiment: Growth inhibition of human SR cells after 48 hrs by sulforhodamine B assay; outline: as §4
# A549 = experiment: Growth inhibition of human A549 cells after 48 hrs by sulforhodamine B assay; settings: A549, 48 h; outline: as §3
# HOP-62 = experiment: Growth inhibition of human HOP62 cells after 48 hrs by sulforhodamine B assay; settings: HOP-62, 48 h; outline: as §3
# NCI-H226 [7] = experiment: Growth inhibition of human NCI-H226 cells after 48 hrs by sulforhodamine B assay; settings: NCI-H226, 48 h; outline: as §2
# NCI-H322M [8] = experiment: Growth inhibition of human NCI-H322M cells after 48 hrs by sulforhodamine B assay; outline: as §2
# COLO 205 [9] = experiment: Growth inhibition of human COLO205 cells after 48 hrs by sulforhodamine B assay; settings: COLO 205, 48 h; outline: as §3
# HCT-15 [10] = experiment: Growth inhibition of human HCT15 cells after 48 hrs by sulforhodamine B assay; settings: HCT-15, 48 h; outline: as §3
# MDA-MB-435 [11] = experiment: Growth inhibition of human MDA-MB-435 cells after 48 hrs by sulforhodamine B assay; settings: MDA-MB-435, 48 h; outline: as §2
compound,measurement,setting,value
CC(C)CCC[C@@H](C)[C@H]1CC[C@H]2C3=CCn4c(=O)ccc(=O)n4[C@@H]3CC[C@]12C,CC50,COLO 205 [1],2360 nM
same,CC50,HCC 2998,4990 nM
same,CC50,HCT-116,594 nM
same,CC50,HCT-15 [2],> 100000 nM
same,CC50,HT-29,5510 nM
same,CC50,SF-295,3760 nM
same,CC50,SF-539,5640 nM
same,CC50,MDA-MB-435 [3],7680 nM
same,CC50,SK-MEL-28,4140 nM
same,CC50,OVCAR-4,5630 nM
same,CC50,NCI/ADR-RES,2280 nM
same,CC50,SK-OV-3,5470 nM
same,CC50,SN12C,5280 nM
same,CC50,PC-3,4830 nM
same,CC50,MDA-MB-231,6250 nM
same,GI50,OVCAR-8,317 nM
same,TGI,OVCAR-8,1580 nM
same,GI50,786-0,713 nM
same,TGI,786-0,1950 nM
same,GI50,TK-10,356 nM
same,TGI,TK-10,1260 nM
same,GI50,DU-145,1040 nM
same,TGI,DU-145,2260 nM
same,GI50,[4],1800 nM
same,TGI,[4],4790 nM
same,GI50,T47D,255 nM
same,TGI,T47D,1620 nM
same,GI50,MDA-MB-468,628 nM
same,TGI,MDA-MB-468,2560 nM
same,CC50,MOLT-4,> 100000 nM
same,CC50,RPMI-8226,> 100000 nM
same,CC50,NCI-H226 [5],8330 nM
same,CC50,NCI-H23,9000 nM
same,CC50,NCI-H322M [6],5840 nM
same,GI50,CCRF-CEM,360 nM
same,TGI,CCRF-CEM,> 100000 nM
same,GI50,SR,137 nM
same,TGI,SR,758 nM
same,GI50,A549,325 nM
same,TGI,A549,1240 nM
same,GI50,HOP-62,1330 nM
same,TGI,HOP-62,2670 nM
same,GI50,NCI-H226 [7],1270 nM
same,TGI,NCI-H226 [7],3260 nM
same,GI50,NCI-H322M [8],1450 nM
same,TGI,NCI-H322M [8],2910 nM
same,GI50,COLO 205 [9],255 nM
same,TGI,COLO 205 [9],623 nM
same,GI50,HCT-15 [10],418 nM
same,TGI,HCT-15 [10],2220 nM
same,GI50,MDA-MB-435 [11],354 nM
same,TGI,MDA-MB-435 [11],1780 nM
CC(C)CCC[C@@H](C)[C@H]1CC[C@H]2C3=CC[C@@H]4C(=O)C=CC(=O)[C@@H]4[C@@H]3CC[C@]12C,CC50,COLO 205 [1],> 536 nM
same,CC50,HCC 2998,> 100000 nM
same,CC50,HCT-116,> 3910 nM
same,CC50,HCT-15 [2],> 100000 nM
same,CC50,HT-29,> 100000 nM
same,CC50,SF-295,> 100000 nM
same,CC50,SF-539,> 100000 nM
same,CC50,MDA-MB-435 [3],> 100000 nM
same,CC50,SK-MEL-28,> 100000 nM
same,CC50,OVCAR-4,> 2650 nM
same,CC50,NCI/ADR-RES,> 100000 nM
same,CC50,SK-OV-3,> 100000 nM
same,CC50,SN12C,> 100000 nM
same,CC50,PC-3,> 100000 nM
same,CC50,MDA-MB-231,> 100000 nM
same,GI50,OVCAR-8,58 nM
same,TGI,OVCAR-8,1180 nM
same,GI50,786-0,311 nM
same,TGI,786-0,1500 nM
same,GI50,TK-10,2650 nM
same,TGI,TK-10,> 100000 nM
same,GI50,DU-145,632 nM
same,TGI,DU-145,> 100000 nM
same,GI50,[4],817 nM
same,TGI,[4],> 100000 nM
same,GI50,T47D,337 nM
same,TGI,T47D,> 100000 nM
same,GI50,MDA-MB-468,215 nM
same,TGI,MDA-MB-468,462 nM
same,CC50,MOLT-4,> 100000 nM
same,CC50,RPMI-8226,> 100000 nM
same,CC50,NCI-H226 [5],> 100000 nM
same,CC50,NCI-H23,> 100000 nM
same,CC50,NCI-H322M [6],> 100000 nM
same,GI50,CCRF-CEM,189 nM
same,TGI,CCRF-CEM,> 100000 nM
same,GI50,SR,207 nM
same,TGI,SR,> 100000 nM
same,GI50,A549,58 nM
same,TGI,A549,780 nM
same,GI50,HOP-62,630 nM
same,TGI,HOP-62,> 100000 nM
same,GI50,NCI-H226 [7],480 nM
same,GI50,NCI-H322M [8],305 nM
same,TGI,NCI-H322M [8],849 nM
same,GI50,COLO 205 [9],80 nM
same,TGI,COLO 205 [9],220 nM
same,GI50,HCT-15 [10],212 nM
same,GI50,MDA-MB-435 [11],229 nM
same,TGI,MDA-MB-435 [11],997 nM
